Experimental data: ChEMBL document CHEMBL4665666, “Discovery and characterization of trypanocidal cysteine protease inhibitors from the 'malaria box'” (Eur J Med Chem, 2019)

Tests used:
[1] = biological target: Cruzipain (Trypanosoma cruzi) (UniProt P25779); assay: Inhibition of recombinant Trypanosoma cruzi cruzain at 5 uM using Z-FR-AMC as substrate and measured at 12 sec interval for 5 mins without preincubation by fluorimetric analysis relative to control
Summary of the method: (§1)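 Recombinant rhodesain or cruzain (1 nM) in 0.1 M sodium acetate pH 5.5, 0.01% Triton X-100, 1 mM β-mercaptoethanol. Compound at a single concentration, either without or after 10 min enzyme pre-incubation. Inhibition is relative to DMSO, with E-64 as positive control. Done in duplicate (primary screen) or triplicate.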

[2] = biological target: Rhodesain (Trypanosoma brucei rhodesiense) (UniProt Q95PM0); assay: Inhibition of recombinant Trypanosoma brucei rhodesain expressed in Pichia pastoris at 5 uM using Z-FR-AMC as substrate and measured at 12 sec interval for 5 mins without preincubation by fluorimetric analysis relative to control; summary of the method: as §1
Rhodesain (Trypanosoma brucei rhodesiense), sequence (Q95PM0 1-450): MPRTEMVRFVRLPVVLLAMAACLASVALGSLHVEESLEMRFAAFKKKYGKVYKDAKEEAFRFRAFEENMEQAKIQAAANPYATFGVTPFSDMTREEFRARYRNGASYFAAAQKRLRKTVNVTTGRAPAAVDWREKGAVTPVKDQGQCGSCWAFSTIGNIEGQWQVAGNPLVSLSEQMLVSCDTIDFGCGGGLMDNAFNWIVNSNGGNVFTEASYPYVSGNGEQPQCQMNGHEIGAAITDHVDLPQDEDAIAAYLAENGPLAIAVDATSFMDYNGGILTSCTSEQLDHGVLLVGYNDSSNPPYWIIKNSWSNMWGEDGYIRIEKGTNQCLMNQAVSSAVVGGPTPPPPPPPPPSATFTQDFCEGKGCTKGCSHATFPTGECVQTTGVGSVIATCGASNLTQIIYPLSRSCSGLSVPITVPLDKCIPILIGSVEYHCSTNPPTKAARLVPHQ

[3] = biological target: Rhodesain (Trypanosoma brucei rhodesiense) (UniProt Q95PM0); assay: Inhibition of recombinant Trypanosoma brucei rhodesain expressed in Pichia pastoris at 5 uM using Z-FR-AMC as substrate preincubated for 10 mins followed by substrate addition and measured at 12 sec interval for 5 mins by fluorimetric analysis relative to control; settings: time 15.0 min; summary of the method: as §1
[4] = biological target: Rhodesain (Trypanosoma brucei rhodesiense) (UniProt Q95PM0); assay: Inhibition of recombinant Trypanosoma brucei rhodesain expressed in Pichia pastoris at 10 uM using Z-FR-AMC as substrate preincubated for 10 mins followed by substrate addition and measured at 12 sec interval for 5 mins by fluorimetric analysis relative to control; settings: time 15.0 min
Summary of the method: as §1, with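 “pre-incubation. Z-FR-AMC 2.5 µM, read at 340/440 nm every 12 s for 5 min.” for “pre-incubation.”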

[5] = biological target: Rhodesain (Trypanosoma brucei rhodesiense) (UniProt Q95PM0); assay: Inhibition of recombinant Trypanosoma brucei rhodesain expressed in Pichia pastoris at 10 uM using Z-FR-AMC as substrate and measured at 12 sec interval for 5 mins without preincubation by fluorimetric analysis relative to control
Summary of the method: as §1, with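 “pre-incubation. Z-FR-AMC 2.5 µM, read at 340/440 nm every 12 s for 5 min.” for “pre-incubation.”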

[6] = biological target: Cruzipain (Trypanosoma cruzi) (UniProt P25779); assay: Inhibition of recombinant Trypanosoma cruzi cruzain at 5 uM using Z-FR-AMC as substrate preincubated for 10 mins followed by substrate addition and measured at 12 sec interval for 5 mins by fluorimetric analysis relative to control; settings: time 15.0 min; summary of the method: as §1
[7] = biological target: Cruzipain (Trypanosoma cruzi) (UniProt P25779); assay: Inhibition of recombinant Trypanosoma cruzi cruzain at 10 uM using Z-FR-AMC as substrate preincubated for 10 mins followed by substrate addition and measured at 12 sec interval for 5 mins by fluorimetric analysis relative to control; settings: time 15.0 min
Summary of the method: as §1, with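 “pre-incubation. Z-FR-AMC 2.5 µM, read at 340/440 nm every 12 s for 5 min.” for “pre-incubation.”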

[8] = biological target: Cruzipain (Trypanosoma cruzi) (UniProt P25779); assay: Inhibition of recombinant Trypanosoma cruzi cruzain at 10 uM using Z-FR-AMC as substrate and measured at 12 sec interval for 5 mins without preincubation by fluorimetric analysis relative to control
Summary of the method: as §1, with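 “pre-incubation. Z-FR-AMC 2.5 µM, read at 340/440 nm every 12 s for 5 min.” for “pre-incubation.”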

[9] = test system: Schistosoma mansoni; assay: Inhibition of recombinant Schistosoma mansoni SmCB1 expressed in Pichia pastoris at 5 uM using Z-FR-AMC as substrate preincubated for 10 mins followed by substrate addition and measured at 23 sec interval for 30 mins by fluorimetric analysis relative to control
Summary of the method: (§2)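 SmCB1 (recombinant, 8 nM) in 0.1 M sodium acetate pH 5.5 with 0.01% Triton X-100 and 4 mM β-mercaptoethanol. Compound at 5 µM, either not pre-incubated or pre-incubated 10 min with enzyme. Z-FR-AMC 20 µM, fluorescence 340/440 nm every 23 s for 30 min. Inhibition is versus DMSO, with E-64 control; each condition in duplicate.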

[10] = test system: Schistosoma mansoni; assay: Inhibition of recombinant Schistosoma mansoni SmCB1 expressed in Pichia pastoris at 5 uM using Z-FR-AMC as substrate and measured at 23 sec interval for 30 mins without preincubation by fluorimetric analysis relative to control; summary of the method: as §2
[11] = biological target: Cruzipain (Trypanosoma cruzi) (UniProt P25779); assay: Inhibition of recombinant Trypanosoma cruzi cruzain at 20 uM using Z-FR-AMC as substrate preincubated for 10 mins followed by substrate addition and measured at 12 sec interval for 5 mins by fluorimetric analysis relative to control; settings: time 15.0 min
Summary of the method: as §1, with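 “pre-incubation. Z-FR-AMC 2.5 µM, read at 340/440 nm every 12 s for 5 min.” for “pre-incubation.”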

[12] = test system: Trypanosoma brucei brucei; assay: Trypanocidal activity against Trypanosoma brucei brucei Squib 427 assessed as reduction in parasite viability; format: functional, organism-based
[13] = biological target: Cruzipain (Trypanosoma cruzi) (UniProt P25779); assay: Inhibition of recombinant Trypanosoma cruzi cruzain at 20 uM using Z-FR-AMC as substrate and measured at 12 sec interval for 5 mins without preincubation by fluorimetric analysis relative to control
Summary of the method: as §1, with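 “pre-incubation. Z-FR-AMC 2.5 µM, read at 340/440 nm every 12 s for 5 min.” for “pre-incubation.”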

[14] = biological target: Rhodesain (Trypanosoma brucei rhodesiense) (UniProt Q95PM0); assay: Inhibition of recombinant Trypanosoma brucei rhodesain expressed in Pichia pastoris at 20 uM using Z-FR-AMC as substrate and measured at 12 sec interval for 5 mins without preincubation by fluorimetric analysis relative to control
Summary of the method: (§3)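 Run with no pre-incubation or with 10 min enzyme-compound pre-incubation. Fluorescence read at 340/440 nm. Concentration was set by solubility under assay conditions. Inhibition is against DMSO, with E-64 as positive control; triplicate.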

[15] = biological target: Rhodesain (Trypanosoma brucei rhodesiense) (UniProt Q95PM0); assay: Inhibition of recombinant Trypanosoma brucei rhodesain expressed in Pichia pastoris at 20 uM using Z-FR-AMC as substrate preincubated for 10 mins followed by substrate addition and measured at 12 sec interval for 5 mins by fluorimetric analysis relative to control; settings: time 15.0 min; summary of the method: as §3
[16] = biological target: Rhodesain (Trypanosoma brucei rhodesiense) (UniProt Q95PM0); assay: Inhibition of recombinant Trypanosoma brucei rhodesain expressed in Pichia pastoris at 100 uM using Z-FR-AMC as substrate and measured at 12 sec interval for 5 mins without preincubation by fluorimetric analysis relative to control; summary of the method: as §3
[17] = biological target: Cruzipain (Trypanosoma cruzi) (UniProt P25779); assay: Inhibition of recombinant Trypanosoma cruzi cruzain at 100 uM using Z-FR-AMC as substrate preincubated for 10 mins followed by substrate addition and measured at 12 sec interval for 5 mins by fluorimetric analysis relative to control; settings: time 15.0 min
Summary of the method: as §1, with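 “pre-incubation. Z-FR-AMC 2.5 µM, read at 340/440 nm every 12 s for 5 min.” for “pre-incubation.”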

[18] = biological target: Rhodesain (Trypanosoma brucei rhodesiense) (UniProt Q95PM0); assay: Inhibition of recombinant Trypanosoma brucei rhodesain expressed in Pichia pastoris at 100 uM using Z-FR-AMC as substrate preincubated for 10 mins followed by substrate addition and measured at 12 sec interval for 5 mins by fluorimetric analysis relative to control; settings: time 15.0 min; summary of the method: as §3
[19] = biological target: Cruzipain (Trypanosoma cruzi) (UniProt P25779); assay: Inhibition of recombinant Trypanosoma cruzi cruzain at 100 uM using Z-FR-AMC as substrate and measured at 12 sec interval for 5 mins without preincubation by fluorimetric analysis relative to control
Summary of the method: as §1, with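 “pre-incubation. Z-FR-AMC 2.5 µM, read at 340/440 nm every 12 s for 5 min.” for “pre-incubation.”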

[20] = biological target: Cruzipain (Trypanosoma cruzi) (UniProt P25779); assay: Inhibition of recombinant Trypanosoma cruzi cruzain at 100 uM preincubated for 10 mins in presence of 0.1% Triton X-100 relative to control
Summary of the method: (§4)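 To test detergent sensitivity, cruzain was pre-incubated 10 min at room temperature with compound with no Triton X-100, 0.01% or 0.1% Triton X-100. Cleavage of Z-FR-AMC was then followed at pH 5.5 in acetate buffer. Percent inhibition was compared across detergent levels.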

[21] = test system: Trypanosoma brucei rhodesiense; assay: Trypanocidal activity against Trypanosoma brucei rhodesiense STI B900 assessed as reduction in parasite viability; format: functional, organism-based
[22] = biological target: Cruzipain (Trypanosoma cruzi) (UniProt P25779); assay: Inhibition of recombinant Trypanosoma cruzi cruzain at 100 uM preincubated for 10 mins in presence of 0.01% Triton X-100 relative to control; summary of the method: as §4
[23] = biological target: Cruzipain (Trypanosoma cruzi) (UniProt P25779); assay: Inhibition of recombinant Trypanosoma cruzi cruzain at 100 uM preincubated for 10 mins in absence of Triton X-100 relative to control; summary of the method: as §4
[24] = biological target: Cruzipain (Trypanosoma cruzi) (UniProt P25779); assay: Inhibition of recombinant Trypanosoma cruzi cruzain at 100 uM preincubated with BSA for 5 mins followed by incubation with enzyme for 5 mins followed by substrate addition relative to control; settings: time 10.0 min
Summary of the method: (§5)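 For BSA sensitivity, compound was held 5 min with BSA (2 mg/mL in 0.001% Triton X-100), then 5 min with 1 nM cruzain, before substrate was added and activity monitored. Parallel runs omitted BSA under otherwise identical conditions.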

[25] = biological target: Cruzipain (Trypanosoma cruzi) (UniProt P25779); assay: Inhibition of recombinant Trypanosoma cruzi cruzain at 100 uM preincubated with enzyme for 5 mins followed by substrate addition in absence of BSA relative to control; summary of the method: as §5

Cruzipain (Trypanosoma cruzi), sequence (P25779 123-467 limits assumed): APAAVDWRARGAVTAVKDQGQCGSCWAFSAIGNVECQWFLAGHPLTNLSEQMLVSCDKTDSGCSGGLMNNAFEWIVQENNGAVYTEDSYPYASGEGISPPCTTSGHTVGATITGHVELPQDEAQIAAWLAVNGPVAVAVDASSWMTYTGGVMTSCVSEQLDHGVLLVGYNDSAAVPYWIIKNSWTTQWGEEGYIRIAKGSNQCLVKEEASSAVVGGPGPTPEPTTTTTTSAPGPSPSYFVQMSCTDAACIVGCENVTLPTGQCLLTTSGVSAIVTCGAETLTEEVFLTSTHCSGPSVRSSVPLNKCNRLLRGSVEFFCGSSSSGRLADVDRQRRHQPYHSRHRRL

SMILES | inhibition [1] [%] | inhibition [2] [%] | inhibition [3] [%] | inhibition [4] [%] | inhibition [5] [%] | inhibition [6] [%] | inhibition [7] [%] | inhibition [8] [%] | inhibition [9] [%] | inhibition [10] [%] | IC50 [12] [µM] | inhibition [16] [%] | inhibition [17] [%] | inhibition [18] [%] | inhibition [19] [%] | other results
CCOC(=O)c1c(C)n(-c2ccccc2)c2ccc(OC(=O)c3cc(OC)c(OC)c(OC)c3)cc12 | 36.8 | 38.5 | 74.4 | 14 | 4 | 51.7 | 19 | 10 | – | – | – | – | – | – | – | –
Cc1ccc(CN2CCC(C(=O)Nc3ccc(-c4cc5ccccc5[nH]4)cc3)CC2)o1 | – | – | – | – | – | – | – | – | 73 | 9 | – | – | – | – | – | –
CCOc1cc(Cl)c(C(C)NC(=O)c2cccc(OC)c2)cc1OCC (stereo not drawn) | – | – | – | – | – | – | – | – | 9.5 | 36.3 | – | – | – | – | – | –
CCOc1ccc(/C=C/c2nc(=O)c3ccccc3o2)cc1 | 30.1 | 32.7 | 67 | 0 | 8 | 88.6 | 3 | 10 | – | – | 32 | – | – | – | – | inhibition [11]: 10%; inhibition [13]: 15%; inhibition [14]: 14%; inhibition [15]: 0%
Cc1cc(Nc2ccc(C)c(Cl)c2)n2nc(C(F)(F)F)nc2n1 | 23.9 | 27.7 | 57.8 | 1 | 5 | 47.2 | 4 | 2 | – | – | 32 | 16 | 16 | 15 | 25 | –
CC1(c2ccccc2)Nc2ccccc2-c2nc3ccccc3n21 (stereo not drawn) | – | – | – | – | – | – | – | – | 5.2 | 49.7 | – | – | – | – | – | –
CC(C)(C)c1ccc(O)c(CNC2CCCCC2)c1 | – | – | – | – | – | – | – | – | 48 | 4.1 | – | – | – | – | – | –
COCCNCC(O)Cn1c2ccc(Cl)cc2c2cc(Cl)ccc21 (stereo not drawn) | 18.4 | 33.6 | 62.4 | 3 | 14 | 42.1 | 28 | 14 | – | – | 0.7 | 38 | 67 | 48 | 50 | inhibition [20]: 47.3%; IC50 [21]: 0.4 µM; inhibition [22]: 25.5%; inhibition [23]: 100%; inhibition [24]: 61.3%; inhibition [25]: 87.9%
FC(F)(F)c1cccc(CNC2CCN(CCc3ccccc3)CC2)c1 | 23.1 | 20.3 | 70.8 | 8 | 1 | 65.1 | 6 | 0 | – | – | – | 12 | 22 | 14 | 7 | –
